Test results taken from ChEMBL document CHEMBL1135410, “Adenine nucleotide analogues locked in a Northern methanocarba conformation: enhanced stability and potency as P2Y(1) receptor agonists” (J Med Chem, 2002).
pEC50: −log10 of the molar value. Blank lines part the entries; values can stand above or below the molecule they belong to. Activity calls are given as the source filed them. The calls are words filed in the database; no cut-off is given here.

Key:
[1] = target: T1, Ectonucleoside triphosphate diphosphohydrolase 1 (Rattus norvegicus) (UniProt P97687); experiment: Hydrolysis rate as substrate of rat Ectonucleoside triphosphate diphosphohydrolase 1 (NTPDase 1) (Ecto-apyrase); parameters: scale not given: the % may be the effect or the level left
T1 sequence (whole entry): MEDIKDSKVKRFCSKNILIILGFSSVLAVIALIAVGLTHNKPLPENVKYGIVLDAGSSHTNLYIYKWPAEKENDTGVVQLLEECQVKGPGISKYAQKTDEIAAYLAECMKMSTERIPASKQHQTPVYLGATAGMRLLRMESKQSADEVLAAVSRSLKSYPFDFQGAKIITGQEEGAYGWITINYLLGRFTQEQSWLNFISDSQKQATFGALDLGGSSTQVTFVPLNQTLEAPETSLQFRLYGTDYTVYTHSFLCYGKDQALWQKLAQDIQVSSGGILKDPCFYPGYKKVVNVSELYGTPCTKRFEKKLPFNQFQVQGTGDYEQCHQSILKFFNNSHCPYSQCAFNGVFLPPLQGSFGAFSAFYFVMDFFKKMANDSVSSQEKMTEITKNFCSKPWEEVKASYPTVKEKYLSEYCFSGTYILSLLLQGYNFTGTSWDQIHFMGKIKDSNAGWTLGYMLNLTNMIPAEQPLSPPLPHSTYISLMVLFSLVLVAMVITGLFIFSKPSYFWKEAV
In short: (§1)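 Intact CHO cells stably expressing rat NTPDase1 or NTPDase2, seeded 24 h before assay. Incubated at 37 °C in Hepes-buffered saline, pH 7.4, with nucleotide substrate. Supernatant aliquots taken over time and analysed by HPLC at 260 nm. Rate expressed relative to ATP (100%). Nontransfected CHO cells served as control. Two experiments, each in duplicate.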

[2] = target: T2, Ectonucleoside triphosphate diphosphohydrolase 2 (Rattus norvegicus) (UniProt O35795); experiment: Hydrolysis rate as substrate of rat Ectonucleoside triphosphate diphosphohydrolase 2 (NTPDase 2) (Ecto-apyrase); parameters: scale not given: the % may be the effect or the level left; in short: as §1
T2 sequence (whole entry): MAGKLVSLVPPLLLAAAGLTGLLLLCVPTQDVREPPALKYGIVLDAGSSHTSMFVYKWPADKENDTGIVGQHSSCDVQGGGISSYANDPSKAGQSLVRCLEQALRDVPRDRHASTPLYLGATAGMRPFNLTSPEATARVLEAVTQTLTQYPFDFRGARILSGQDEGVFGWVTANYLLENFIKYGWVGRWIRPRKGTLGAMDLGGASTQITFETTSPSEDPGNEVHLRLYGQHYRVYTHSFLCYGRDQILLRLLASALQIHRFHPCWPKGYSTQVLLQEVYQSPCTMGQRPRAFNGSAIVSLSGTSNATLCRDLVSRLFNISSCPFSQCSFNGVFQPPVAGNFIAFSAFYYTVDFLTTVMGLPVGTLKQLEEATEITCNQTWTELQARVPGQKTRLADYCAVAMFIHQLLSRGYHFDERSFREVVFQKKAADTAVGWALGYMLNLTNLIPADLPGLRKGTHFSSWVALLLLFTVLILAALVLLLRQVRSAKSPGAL

P2Y purinoceptor 2 [3] = target: T3, P2Y purinoceptor 2 (Homo sapiens, UniProt P41231); experiment: Agonist activity by measuring inositol phosphate accumulation in 1321N1 human astrocytoma cells stably expressing human P2Y purinoceptor 2; format: functional
T3 sequence (P41231 whole entry): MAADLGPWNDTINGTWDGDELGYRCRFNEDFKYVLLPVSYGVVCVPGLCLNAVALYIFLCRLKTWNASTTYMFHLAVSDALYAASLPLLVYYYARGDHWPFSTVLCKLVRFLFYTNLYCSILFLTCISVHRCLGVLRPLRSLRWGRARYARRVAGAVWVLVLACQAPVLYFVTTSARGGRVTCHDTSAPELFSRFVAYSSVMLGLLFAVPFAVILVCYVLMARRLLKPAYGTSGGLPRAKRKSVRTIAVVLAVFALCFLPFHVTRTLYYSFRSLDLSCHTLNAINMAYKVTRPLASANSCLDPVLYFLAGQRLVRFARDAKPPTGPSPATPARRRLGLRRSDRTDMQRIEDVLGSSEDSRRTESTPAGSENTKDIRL
In short: (§2)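 Inositol phosphate accumulation measured in 1321N1 human astrocytoma cells stably expressing human P2Y1, P2Y2, P2Y4 or P2Y11 receptor. Full concentration–effect curves, repeated in at least three separate experiments run in duplicate or triplicate. EC50 from four-parameter logistic fit. Relative efficacy (%) taken against a maximal effective concentration of UTP or UDP in the same experiment.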

[4] = target: T4, P2Y purinoceptor 11 (Homo sapiens) (UniProt Q96G91); experiment: Agonist activity by measuring inositol phosphate accumulation in 1321N1 human astrocytoma cells stably expressing human P2Y purinoceptor 11; format: functional; in short: as §2
T4 sequence (whole entry): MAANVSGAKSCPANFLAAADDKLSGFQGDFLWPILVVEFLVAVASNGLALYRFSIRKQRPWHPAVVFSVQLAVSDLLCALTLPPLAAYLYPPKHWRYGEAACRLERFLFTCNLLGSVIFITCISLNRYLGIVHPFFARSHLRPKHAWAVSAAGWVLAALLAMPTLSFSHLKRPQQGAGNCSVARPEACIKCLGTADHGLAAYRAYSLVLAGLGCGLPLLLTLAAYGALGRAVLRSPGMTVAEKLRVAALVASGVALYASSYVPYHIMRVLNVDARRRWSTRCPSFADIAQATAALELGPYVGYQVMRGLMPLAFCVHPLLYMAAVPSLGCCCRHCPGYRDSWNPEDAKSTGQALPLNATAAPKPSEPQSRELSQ

[5] = target: P2Y purinoceptor 4 (Homo sapiens) (UniProt P51582); experiment: Agonist activity by measuring inositol phosphate accumulation in 1321N1 human astrocytoma cells stably expressing human P2Y purinoceptor 4; format: functional; in short: as §2
Sequence of P2Y purinoceptor 4 (Homo sapiens) (P51582 whole entry): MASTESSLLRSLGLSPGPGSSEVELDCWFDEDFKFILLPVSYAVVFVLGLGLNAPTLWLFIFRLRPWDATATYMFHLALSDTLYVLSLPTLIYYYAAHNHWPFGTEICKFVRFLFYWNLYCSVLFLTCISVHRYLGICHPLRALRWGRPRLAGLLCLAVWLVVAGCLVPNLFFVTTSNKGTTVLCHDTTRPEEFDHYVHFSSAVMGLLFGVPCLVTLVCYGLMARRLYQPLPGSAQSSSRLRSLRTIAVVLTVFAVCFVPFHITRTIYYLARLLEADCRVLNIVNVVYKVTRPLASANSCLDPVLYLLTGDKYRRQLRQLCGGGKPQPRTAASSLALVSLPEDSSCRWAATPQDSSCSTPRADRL

P2Y purinoceptor 1 [6] = target: P2Y purinoceptor 1 (Meleagris gallopavo, UniProt P49652); experiment: Activation of Purinoceptor P2Y1-mediated phospholipase C in turkey erythrocyte membranes; format: cell membranes
Sequence of P2Y purinoceptor 1 (Meleagris gallopavo, UniProt P49652) (P49652 whole entry): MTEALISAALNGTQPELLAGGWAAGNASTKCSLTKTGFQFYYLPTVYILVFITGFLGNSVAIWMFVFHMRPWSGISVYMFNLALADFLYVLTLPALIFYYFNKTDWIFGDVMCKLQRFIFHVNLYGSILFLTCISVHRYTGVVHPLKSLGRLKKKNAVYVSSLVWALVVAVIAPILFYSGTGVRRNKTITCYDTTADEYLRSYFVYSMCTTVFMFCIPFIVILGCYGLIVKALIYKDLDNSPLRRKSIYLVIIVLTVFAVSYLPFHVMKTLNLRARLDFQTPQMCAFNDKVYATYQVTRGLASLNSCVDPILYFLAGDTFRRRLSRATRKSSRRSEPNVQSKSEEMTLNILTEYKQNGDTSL
In short: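 Turkey erythrocytes labelled 18–24 h at 37 °C with 2-[3H]myo-inositol in inositol-free DMEM. Total [3H]inositol phosphates separated by anion exchange. EC50 from four-parameter logistic fit, at least three experiments.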

P2Y purinoceptor 1 [7] = target: T5, P2Y purinoceptor 1 (Homo sapiens, UniProt P47900); experiment: Agonist activity by measuring inositol phosphate accumulation in 1321N1 human astrocytoma cells stably expressing human P2Y purinoceptor 1; No effect as either agonist or antagonist at 10 uM; format: functional; in short: as §2
T5 sequence (P47900 whole entry): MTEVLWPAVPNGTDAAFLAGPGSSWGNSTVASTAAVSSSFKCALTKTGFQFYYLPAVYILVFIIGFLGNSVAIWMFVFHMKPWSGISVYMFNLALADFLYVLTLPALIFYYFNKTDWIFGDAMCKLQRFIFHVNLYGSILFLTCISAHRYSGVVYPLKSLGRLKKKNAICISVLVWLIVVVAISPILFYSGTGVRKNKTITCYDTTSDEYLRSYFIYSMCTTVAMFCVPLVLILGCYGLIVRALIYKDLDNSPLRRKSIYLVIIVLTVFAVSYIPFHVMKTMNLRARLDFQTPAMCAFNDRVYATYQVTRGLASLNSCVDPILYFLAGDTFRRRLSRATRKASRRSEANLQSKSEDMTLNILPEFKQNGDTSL

P2Y purinoceptor 2 [8] = target: T3, P2Y purinoceptor 2; experiment: Agonist activity by measuring inositol phosphate accumulation in 1321N1 human astrocytoma cells stably expressing human P2Y purinoceptor 2; No effect as either agonist or antagonist at 10 uM; format: functional
[9] = target: P2Y purinoceptor 1 (Meleagris gallopavo) (UniProt P49652); experiment: Agonist activity by measuring Purinoceptor P2Y1-promoted phospholipase C activity in turkey erythrocyte membranes; No effect as either agonist or antagonist at 10 uM; format: functional, cell membranes
Sequence of P2Y purinoceptor 1 (Meleagris gallopavo) (P49652 whole entry): as the sequence (P49652 whole entry) above
In short: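 Turkey erythrocytes labelled 18–24 h at 37 °C with 2-[3H]myo-inositol in inositol-free DMEM. Ghosts (about 175 μg protein) incubated 5 min at 30 °C in pH 7.0 Hepes/KCl buffer with EGTA, CaCl2 and MgSO4, plus 1 μM GTPγS and the agonist. Total [3H]inositol phosphates separated by anion exchange. EC50 from four-parameter logistic fit, at least three experiments.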

P2Y purinoceptor 1 [10] = target: T5, P2Y purinoceptor 1; experiment: Accumulation of inositol phosphate in 1321N1 astrocytoma cells expressing human P2Y1 purinoceptor; format: cell-based; in short: as §2
[11] = target: T4, P2Y purinoceptor 11 (Homo sapiens); experiment: Agonist activity by measuring inositol phosphate accumulation in 1321N1 human astrocytoma cells stably expressing human P2Y purinoceptor 11; No effect as either agonist or antagonist at 10 uM; format: functional; in short: as §2
P2Y purinoceptor 2 [12] = target: T3, P2Y purinoceptor 2; experiment: Agonist activity by measuring inositol phosphate accumulation in 1321N1 human astrocytoma cells stably expressing human P2Y purinoceptor 2r; No effect as either agonist or antagonist at 10 uM; format: functional; in short: as §2
[13] = target: P2Y purinoceptor 4 (Homo sapiens) (UniProt P51582); experiment: Agonist activity by measuring inositol phosphate accumulation in 1321N1 human astrocytoma cells stably expressing human P2Y purinoceptor 4; No effect as either agonist or antagonist at 10 uM; format: functional; in short: as §2

Activity [1]: 52% | Activity [2]: 4% | pEC50 (P2Y purinoceptor 2 [3]): 7.04 | % of maximal effect [4]: 35% | % of maximal effect [5]: 32% | pEC50 (P2Y purinoceptor 1 [6]): 7.85
SMILES: Nc1ncnc2c1ncn2C1C(O)C(O)C2(COP(=O)(O)OP(=O)(O)OP(=O)(O)O)CC12 (stereo not drawn)

SMILES: Nc1ncnc2c1ncn2[C@@H]1O[C@H](COP(=O)(O)OP(=O)(O)CP(=O)(O)O)[C@@H](O)[C@H]1O
NE (P2Y purinoceptor 1 [7]): inactive | NE (P2Y purinoceptor 2 [8]): inactive | NE [9]: inactive

pEC50 (P2Y purinoceptor 1 [10]): 7.64 | pEC50 (P2Y purinoceptor 1 [6]): 8.43
SMILES: CSc1nc(N)c2ncn(C3C(O)C(O)[C@@]4(COP(=O)(O)OP(=O)(O)OP(=O)(O)O)C[C@@H]34)c2n1 (stereo partly drawn)

NE (P2Y purinoceptor 1 [7]): inactive | NE [9]: inactive
SMILES: Nc1nc(Cl)nc2c1ncn2[C@@H]1O[C@H](COP(=O)(O)O)[C@@H](O)[C@H]1O

pEC50 (P2Y purinoceptor 1 [10]): 6.23 | NE [11]: inactive | pEC50 (P2Y purinoceptor 1 [6]): 5.92
SMILES: CSc1nc(N)c2ncn([C@H]3[C@H](O)[C@H](O)[C@@]4(COP(=O)(O)O)C[C@@H]34)c2n1

pEC50 (P2Y purinoceptor 1 [10]): 6.11 | pEC50 (P2Y purinoceptor 2 [3]): 5.64 | pEC50 (P2Y purinoceptor 1 [6]): 6.14
SMILES: Nc1nc(Cl)nc2c1ncn2[C@@H]1O[C@H](COP(=O)(O)OP(=O)(O)OP(=O)(O)O)[C@@H](O)[C@H]1O

NE (P2Y purinoceptor 1 [7]): inactive | NE [9]: inactive
SMILES: C[S+]([O-])c1nc(N)c2ncn(C3O[C@H](COP(=O)(O)O)[C@@H](O)[C@H]3O)c2n1 (stereo partly drawn)

Activity [1]: 57% | Activity [2]: 34%
SMILES: Nc1ncnc2c1ncn2C12CC1C(COP(=O)(O)OP(=O)(O)OP(=O)(O)O)C(O)C2O (stereo not drawn)

NE [11]: inactive | NE (P2Y purinoceptor 2 [12]): inactive | NE [13]: inactive
SMILES: CSc1nc(N)c2ncn([C@@H]3O[C@H](COP(=O)(O)OP(=O)(O)O)[C@@H](O)[C@H]3O)c2n1

pEC50 (P2Y purinoceptor 1 [10]): 5.72 | pEC50 (P2Y purinoceptor 1 [6]): 5.41
SMILES: Nc1nc(Cl)nc2c1ncn2[C@H]1[C@H](O)[C@H](O)[C@@]2(COP(=O)(O)O)C[C@@H]12

pEC50 (P2Y purinoceptor 1 [10]): 6.80 | NE (P2Y purinoceptor 2 [8]): inactive | NE [13]: inactive | pEC50 (P2Y purinoceptor 1 [6]): 4.95
SMILES: Nc1ncnc2c1ncn2C1C(O)C(O)[C@@]2(COP(=O)(O)OP(=O)(O)CP(=O)(O)O)C[C@H]12 (stereo partly drawn)

pEC50 (P2Y purinoceptor 1 [10]): 7.47
SMILES: CSc1nc(N)c2ncn([C@@H]3O[C@H](COP(=O)(O)OP(=O)(O)OP(=O)(O)O)[C@@H](O)[C@H]3O)c2n1
